Rows were chosen to be rich in hits. Some 1.7% of all compounds tested hit in one or more screens of this group.
Neddyl block: inhibitors of human cullin neddylation | TR-FRET cullin neddylation, biochemical | 360,000 compounds, 0.58% hits | inhibition, % at 25 µM; in the data active = inhibition above about 36%
Pemphigus Ab inh: blocks pemphigus antibody binding to human desmoglein-3; P32926; DSG3-coupled beads, scFv-anti-DSG3-GFP binding, flow cytometry; stronger effect = lower value; binding (percent of control), % at 10 µM; 310,000 compounds, 0.48% hits;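 active = binding more than 3 SD below its plate's average and above zero; inconclusive = below that plate limit but binding exactly zero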
Arr AP2 block: inhibitors of human beta-arrestin and AP2 interaction | inhibition, % at 10 µM | FITC-arrestin peptide / GST-AP2 beads, flow cytometry; AP2 beta2 appendage carries R879A mutation | AID 504490 | 340,000 compounds, 0.31% hits;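 active = inhibition above a set limit, near 3 SD of compounds lacking own fluorescence, cut at about 54% in these data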;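 note: plate controls were DMSO wells for no effect and 5 µM unlabelled arrestin peptide for full effect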
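System: GST-tagged AP2 beta2-adaptin appendage (R879A) on 4 µm glutathione beads / Reagent: FITC-arrestin peptide, 50 nM / Detection: HyperCyt-sampled flow cytometry, FL1 channel, ex 488/em 535 nm / Timing: 12 min plus 1 h, RT / Buffer or medium: PBS plus Tween 20 (0.05%) and BSA (0.1%)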
Efflux pump mplx: blocks antifungal efflux pumps in multiplex yeast assay | S. cerevisiae Candida pump triplex, Nile Red efflux | 330,000 compounds, 0.44% hits | inhibition, % at 10 µM | AID 485275;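 active = plate passing quality check with inhibition over a set limit, or well fluorescence over plate mean plus 4 SD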;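 note: Nile Red retained in pooled yeast measured as flow cytometry median fluorescence; 0% = buffer negative control and 100% = Enniatin B positive control; higher means more Nile Red kept so more efflux inhibition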
Neddyl inh conf: confirmation of human cullin neddylation inhibitors. shares compounds with Neddyl block. TR-FRET cullin neddylation biochemical assay. calls only at 25 µM. 1,800 compounds, 13% hits. AID 652217; in the data active = inhibition above about 40%;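 note: neddylation substrate is the cullin 1 ring ligase complex with SKP2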
An asterisk follows results filed as active; i = inactive; ? = inconclusive; . = no result given; + = active, no number.

SMILES | Neddyl block | Pemphigus Ab inh | Arr AP2 block | Efflux pump mplx | Neddyl inh conf
COc1ccccc1N1CCN(C(=O)c2cc3c(s2)-c2ccccc2OC3)CC1 | 43* | 100 | 26 | 0 | i
CCOC(=O)C(=CNc1ccc2c(c1)nnn2-c1ccc(Cl)cc1)C(=O)OCC | 44* | 112 | -8 | 0 | .
COCCCNc1nc2ccccc2nc1NS(=O)(=O)c1ccc(C)cc1 | 34 | 86 | 1 | 0 | .
COc1cc(NC(=O)Cc2ccccc2)ccc1NC(=O)c1ccccc1 | 43* | 108 | -13 | 0 | i
Cc1cc(C(=O)OCC(=O)N2CC(C)OC(C)C2)ccc1[N+](=O)[O-] (centres undefined) | -26 | 99 | 10 | 0 | .
COc1ccc(-c2cn3cccnc3n2)cc1NS(=O)(=O)c1ccccc1 | 49* | 94 | 4 | 0 | i
Cc1cccc2cc(CN(C(=O)c3cccc([N+](=O)[O-])c3)C(C)C)c(=O)[nH]c12 | -16 | 59* | 5 | 0 | .
CC(=O)Nc1ccc(NC(=O)c2cc(-c3ccc(C)cc3O)n[nH]2)cc1 | 78* | 106 | 6 | 0 | +
CCN(Cc1cc(=O)n2ccsc2n1)Cc1nc2ccccc2c(=O)[nH]1 | 25 | 108 | 1 | 0 | .
CC(=O)N/C(=C/c1ccc2c(c1)OCO2)C(=O)NCC(=O)O | 1 | 83 | 22 | 0 | .
O=C(CNC(=O)c1ccc(Br)o1)NCC1CCCCC1 | -2 | 103 | 19 | 0 | .
COc1ccc(CNC(=O)CSc2cccc3cccnc23)cc1 | 43* | . | -13 | 0 | i
COc1ccc(Cc2nnc(N/N=C/c3ccc(N(C)C)cc3)[nH]c2=O)cc1OC | 6 | 77* | 5 | 0 | .
CC(=O)Nc1ccc(S(=O)(=O)Nc2nc3ccccc3nc2Nc2cccc(O)c2)cc1 | 46* | 94 | 5 | 0 | .
O=c1c2ccccc2sn1-c1cccc(Cl)c1 | -23 | 40* | . | . | .
S=c1[nH]nc(-c2cc(-c3ccccc3)n[nH]2)n1/N=C/c1c(Cl)cccc1Cl | 49* | . | -25 | 0 | i
COC(=O)c1ccc(OC)c(CN2CCCN(Cc3cc(C)ccc3C)S2(=O)=O)c1 | -5 | 107 | 6 | 0 | .
Cc1cc(-c2nnc(CCC(=O)NC(Cc3ccccc3)c3ccccc3)o2)no1 (centres undefined) | 11 | 96 | 0 | 0 | .
O=C(Nc1ccc2c(c1)oc1ccccc12)c1cccnc1 | 24 | . | -5 | 0 | .
Cc1ccc(NC(=S)N2CCC(N(C)CC3CCCO3)CC2)c(C)c1 (centres undefined) | -3 | 107 | -1 | 0 | .
C#Cc1cccc(Nc2nc(NC(C)C)nc3ccsc23)c1 | 21 | . | . | . | .
CCOC(=O)C1CCN(C(=O)c2cn(CCOC)c(=O)c3c2c2ccccc2n3C)CC1 | 38 | 103 | -9 | 0 | .
CCCn1c(C)cc(/C=C(\C#N)C(=O)OCC(=O)Nc2cccc(S(N)(=O)=O)c2)c1C | 63* | 88 | -7 | 0 | i
Oc1ccccc1/C=N/NC(=S)NCCc1ccccc1 | 42* | 92 | -3 | 0 | i
O=C(CN1C(=O)CCSc2ccccc21)Nc1ccc2c(c1)OCCO2 | -5 | 95 | 19 | 0 | .
SMILES | Neddyl block | Pemphigus Ab inh | Arr AP2 block | Efflux pump mplx | Neddyl inh conf
CCOc1ccc(CN(C)CC(=O)Nc2cccc3ccccc23)cc1OC | 0 | . | -38 | 0 | .
COc1cccc(NC(=O)CCC(=O)Nc2ccc3nc(N4CCOCC4)cc(C)c3c2)c1 | 43* | 95 | -16 | 0 | .
FC(F)(F)c1cccnc1-n1cncn1 | 1 | 104 | 19 | 0 | .
Cc1ccc2nc(-c3cccc(Br)c3)cc(C(=O)NCC3CCCO3)c2c1 (centres undefined) | -12 | 104 | -6 | 0 | .
COc1ccc(-n2ncc3c(NCCCN4CCOCC4)ncnc32)cc1 | 42* | 86 | 15 | 0 | i
CCCNC(=O)c1ccccc1NC(=O)c1ccc2c(=O)n3c(nc2c1)CCC3 | 46* | 102 | 1 | 0 | .
C#CCn1c(=NC(=O)c2sc3ccccc3c2Cl)sc2cc(S(N)(=O)=O)ccc21 | 2 | 109* | -15 | 0 | .
COc1ccccc1Cc1c(C(C)(C)C)nc2ccc(C)cn12 | 15 | . | . | . | .
CN(C)Cc1c(C(=O)N/N=C/c2ccc(OCc3ccc(F)cc3)cc2)nnn1-c1nonc1N | 3 | 102 | -1 | 0 | .
Clc1cccc(CN2CCc3c([nH]c4ccccc34)C2)c1 | 43* | 107 | -10 | 0 | i
COc1ccccc1NC(=O)CSc1nnnn1Cc1ccccc1 | 1 | 116 | 25 | 0 | .
Cc1ccc(S(=O)(=O)NNC2CC(=O)N(c3ccc(Br)cc3)C2=O)cc1 (centres undefined) | -6 | 94 | -14 | 0 | .
CCCOc1cccc(C(=O)Nc2cccc3ncccc23)c1 | -2 | 113 | 50 | 0 | .
Cn1c(=O)[nH]c(=O)c2c1nc([N+](=O)[O-])n2Cc1ccccc1 | -34 | 115 | 9 | 0 | .
Cc1nc(NC(=O)/C=C/c2ccco2)sc1C | 9 | -3.5* | 10 | 1 | .
CC(C)(C)c1ccc(NC(=O)C2CCCN(c3cnccn3)C2)cc1 (centres undefined) | 41* | 106 | 34 | 0 | i
COC(=O)c1sc2cc([N+](=O)[O-])cc(SCC(C)C)c2c1N | -10 | 169 | 28 | 0 | .
CCCCCOC(=O)CSc1nnc(-c2ccccc2)c(=O)[nH]1 | -13 | 104 | -6 | 0 | .
Cc1ccc2c(CN(C)Cc3cccc(F)c3)cc(=O)oc2c1C | -3 | 104 | 6 | 0 | .
CC(C)C(=O)Nc1ccc2nn(-c3ccc(F)cc3)nc2c1 | . | 131 | 0 | 0 | .
CC(Oc1cc2oc(=O)c3c(c2cc1Cl)CCC3)C(=O)NCc1cccnc1 (centres undefined) | 43* | 99 | 1 | 0 | i
COc1ccc(-c2cc(C(F)(F)F)nc(SCC(=O)N3CCOCC3)n2)cc1OC | 43* | . | -5 | 0 | i
Cc1cc(=O)n2[nH]c(-c3ccccc3)cc2n1 | 44* | 93 | 5 | 0 | i
O=C(NCCOCc1ccccc1)C(c1ccccc1)c1ccccc1 | -4 | . | 8 | 0 | .
COc1ccc(C(=O)Nc2ccc(NC(=O)c3ccccc3)cc2)cc1S(=O)(=O)N1CCOCC1 | 41* | 114 | -4 | 0 | i
SMILES | Neddyl block | Pemphigus Ab inh | Arr AP2 block | Efflux pump mplx | Neddyl inh conf
N#Cc1ccc(NC(=O)c2cc(=O)c3ccccc3o2)cc1 | 41* | . | 24 | 0 | i
COc1ccc(NC(=O)[C@@H](NS(=O)(=O)c2cccc(Cl)c2)C(C)C)cc1S(=O)(=O)N1CCOCC1 | 12 | 102 | 26 | 0 | .
O=C(NNC(=O)c1ccc2ccccc2c1O)NC1CCCCC1 | 41* | 108 | 11 | 0 | i
CCN1C(=O)CCN(C2CCCC2)c2nc(Nc3ccc(C(=O)NC4CCN(C)CC4)cc3OC)ncc21 | 31* | 103 | 23 | . | i
O=C(COc1ccccc1)Nc1ccc(-c2nnc(-c3ccco3)o2)cc1 | 39* | 104 | -6 | 1 | i
CCN(CC)c1cc(C)c2cc(NC(=O)c3ccccc3OC)ccc2n1 | 43* | 102 | -20 | 0 | i
CCOC(=O)/C=c1\s/c(=C\c2ccc3c(c2)OCCO3)c(=O)n1CC(=O)NCC1CCCO1 (centres undefined) | 43* | . | -6 | 0 | i
NC(=O)CC(c1ccccc1)c1ccc2c(c1)OCO2 (centres undefined) | 3 | 109 | 3 | 0 | .
